According to ChEMBL document CHEMBL3865800, “Design, synthesis and biological evaluation of 4-anilinoquinazoline derivatives as new c-myc G-quadruplex ligands” (Eur J Med Chem, 2016):
The source made the active and inactive calls. The calls are words filed in the database; no cut-off is given here.

Columns and labels:
[1] = Cytotoxicity against mouse primary mesangial cells assessed as reduction in cell viability after 48 hrs by MTT assay; type: toxicity
[2] = Binding affinity to biotinylated 5'-Pu22-3'-labelled c-myc G-quadruplex DNA (unknown origin) after 240 secs by SPR assay
How it was run: (§1)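 SPR: biotinylated Pu22 and biotinylated duplex folded in 50 mM Tris-HCl pH 7.4, 150 mM KCl, 0.005% Tween20, captured (~1000 RU) on separate flow cells with a blank reference; ligand 0.0625–10 μM in running buffer, 240 s association then 240 s dissociation at 25 °C; equilibrium KD derived.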

[3] = Cytotoxicity against human HeLa cells assessed as reduction in cell viability after 48 hrs by MTT assay; type: functional, cell-based
[4] = Binding affinity to 5'-FPu22T-3'-labelled c-myc G-quadruplex DNA (unknown origin) assessed as change in melting temperature by FRET assay
How it was run: (§2)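 Fluorescence melting on real-time PCR instrument; 0.4 μM labelled oligonucleotide (FPu22T or duplex-forming F10T), ligand 2.0 μM, in 10 mM Tris-HCl pH 7.4 with 10 or 60 mM KCl; ex 470/em 530 nm at 1 °C steps over 37–99 °C, 30 s equilibration each; ΔTm = Tm(DNA+ligand) − Tm(DNA).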

[5] = Selectivity ratio of Kd for double stranded DNA (unknown origin) to Kd for biotinylated 5'-Pu22-3'-labelled c-myc G-quadruplex DNA
[6] = Cytotoxicity against human Raji cells assessed as reduction in cell viability after 48 hrs by MTT assay; type: functional, cell-based
[7] = Binding affinity to 5'-FPu22T-3'-labelled c-myc G-quadruplex DNA (unknown origin) assessed as change in melting temperature at 2 uM in presence ds26 DNA of by FRET assay
How it was run: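 FRET melting of 0.4 μM labelled FPu22T with ligand 2.0 μM, alone or with 10-fold (4 μM), 50-fold (20 μM) or 100-fold (40 μM) excess unlabelled duplex ds26 as competitor; Tris-HCl 10 mM pH 7.4 with 10 or 60 mM KCl; ex 470/em 530 nm read every 1 °C from 37–99 °C, 30 s hold; ΔTm = Tm(DNA+ligand) − Tm(DNA).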

[8] = Binding affinity to biotinylated double stranded DNA (unknown origin) after 240 secs by SPR assay; how it was run: as §1
[9] = Binding affinity to F10T duplex DNA (unknown origin) assessed as change in melting temperature by FRET assay; how it was run: as §2
[10] = Cytotoxicity against human CA46 cells assessed as reduction in cell viability after 48 hrs by MTT assay; type: functional, cell-based; settings: CA46, 48 h
[11] = Cytotoxicity against human A549 cells assessed as reduction in cell viability after 48 hrs by MTT assay; type: functional, cell-based; settings: A549, 48 h
[12] = Binding affinity to 5'-Pu22-3' c-myc G-quadruplex DNA (unknown origin) assessed as induction of parallel c-myc G-quadruplex conformation at 2 equiv after 6 hrs in absence of KCl by CD-spectroscopic analysis
How it was run: (§3)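 Pu22 at 3 μM final in 10 mM Tris-HCl buffer with ligand at 2 equiv, with 100 mM KCl or without KCl; heated 95 °C 5 min, slowly cooled, held ≥6 h; CD spectra 230–330 nm, 1 mm quartz cell, 1 nm bandwidth and step, 0.5 s/point, average of two scans.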

[13] = Binding affinity to 5'-Pu22-3' c-myc G-quadruplex DNA (unknown origin) assessed as maintainance of parallel c-myc G-quadruplex conformation at 2 equiv after 6 hrs in presence of KCl by CD-spectroscopic analysis; how it was run: as §3

| SMILES | Kd [2] | ΔTm [4] | Selectivity ratio [5] | Activity [7] | Kd [8] | ΔTm [9] | Activity [12] | Activity [13] | IC50 at 48 h [1] | IC50 [3] | IC50 [6] | IC50 [10] | IC50 [11] |
| --- | --- | --- | --- | --- | --- | --- | --- | --- | --- | --- | --- | --- | --- |
| Oc1ccccc1-c1nc(Nc2ccc(OCCN3CCOCC3)cc2)c2ccccc2n1 |  | 0.7 °C |  |  |  | 0.1 °C |  |  |  |  |  |  |  |
| CCN(CC)CCC(=O)Nc1ccc(Nc2nc(-c3ccccc3N)nc3ccccc23)cc1 | 4.68 µM | 5.3 °C |  |  |  | 0.1 °C |  |  | 5.7 µM | 7.2 µM | 14.5 µM | 3.3 µM | 9.1 µM |
| CCN(CC)CCOc1ccc(Nc2nc(N(CC)CC)nc3ccccc23)cc1 | 2.89 µM | 7.1 °C |  |  |  | 0.4 °C |  |  | 9.8 µM | 17.4 µM | 20.3 µM | 20.5 µM | 5 µM |
| CCN(CC)CCC(=O)Nc1ccc(Nc2nc(N(CC)CC)nc3ccccc23)cc1 | 1.64 µM | 12.2 °C | > 6.1 | Active | > 10 µM | 0.2 °C |  |  | 6.4 µM | 6.3 µM | 5.1 µM | 10.3 µM | 6.1 µM |
| Oc1ccccc1-c1nc(Nc2ccc(OCCN3CCCC3)cc2)c2ccccc2n1 |  | 1.6 °C |  |  |  | 0.2 °C |  |  |  |  |  |  |  |
| O=C(CN1CCOCC1)Nc1ccc(Nc2nc(-c3ccccc3NC(=O)CN3CCOCC3)nc3ccccc23)cc1 | 8.08 µM | 0.2 °C |  |  |  | 0.2 °C |  |  | > 50 µM | > 50 µM | 12 µM | 2.14 µM | > 50 µM |
| CCN(CC)CCCOc1ccc(Nc2nc(N(CC)CC)nc3ccccc23)cc1 | 2.46 µM | 8.2 °C |  |  |  | 0.2 °C |  |  | 8.1 µM | 2.3 µM | 5.7 µM | 12.2 µM | 4.8 µM |
| CN(C)CCCNCCC(=O)Nc1ccc(C(=O)Nc2cc(Cl)ccc2-c2nc(NCCCN(C)C)c3ccccc3n2)cc1 |  | 16.6 °C |  |  |  | 0.6 °C |  |  |  |  |  |  |  |
| CCN(CC)CCOc1ccc(Nc2nc(-c3ccccc3O)nc3ccccc23)cc1 | > 10 µM | 0.4 °C |  |  |  | 0.1 °C |  |  |  |  |  |  |  |
| Oc1ccccc1-c1nc(Nc2ccc(OCCN3CCCCC3)cc2)c2ccccc2n1 | > 10 µM | 1.4 °C |  |  |  | 0.2 °C |  |  |  |  |  |  |  |
| CCN(CC)CCCNCCC(=O)Nc1ccc(Nc2nc(-c3ccccc3NC(=O)CCNCCCN(CC)CC)nc3ccccc23)cc1 | 1.6 µM | 26.6 °C | 3.9 | Active | 6.21 µM | 3.6 °C |  |  | > 50 µM | > 50 µM | > 50 µM | > 50 µM | > 50 µM |
| CCN(CC)CCC(=O)Nc1ccc(Nc2nc(-c3ccccc3)nc3ccccc23)cc1 | > 10 µM | 4.6 °C |  |  |  | 0.2 °C |  |  | 6.2 µM | 8.3 µM | 8.5 µM | 3.6 µM | 17.6 µM |
| CN1CCN(CCOc2ccc(Nc3nc(-c4ccccc4O)nc4ccccc34)cc2)CC1 | > 10 µM | 0.4 °C |  |  |  | 0.1 °C |  |  |  |  |  |  |  |
| CCN(CC)CCNCCOc1ccc(Nc2nc(-c3ccccc3O)nc3ccccc23)cc1 | > 10 µM | 0.4 °C |  |  |  | 0.2 °C |  |  |  |  |  |  |  |
| CCN(CC)CCC(=O)Nc1ccc(Nc2nc(Cl)nc3ccccc23)cc1 | 5.52 µM | 1 °C |  |  |  | 0.1 °C |  |  | > 50 µM | > 50 µM | > 50 µM | 31.3 µM | 45.3 µM |
| CCN(CC)CC(=O)Nc1ccc(Nc2nc(-c3ccc(O)cc3)nc3ccccc23)cc1 | 6.3 µM | 7.2 °C |  |  |  | 0.7 °C |  |  | 12.9 µM | 21 µM | 12.9 µM | 13.3 µM | 27 µM |
| CCN(CC)CC(=O)Nc1ccc(Nc2nc(N(CC)CC)nc3ccccc23)cc1 | 3.34 µM | 10 °C | > 3 |  | > 10 µM | 0.4 °C |  |  | 10.2 µM | 21 µM | 13.5 µM | 4.2 µM | 20.8 µM |
| CCN(CC)CC(=O)Nc1ccc(Nc2nc(Cl)nc3ccccc23)cc1 |  | 0.1 °C |  |  |  | 0.1 °C |  |  | > 50 µM | > 50 µM | > 50 µM | 33.2 µM | > 50 µM |
| CCN(CC)CC(=O)Nc1ccc(Nc2nc(-c3ccccc3NC(=O)CN(CC)CC)nc3ccccc23)cc1 | 3.94 µM | 8.8 °C |  |  |  | 0.3 °C |  |  | 2.7 µM | 29.8 µM | 6.5 µM | 3.14 µM | > 50 µM |

More lines, main results first:

| Kd [2] | ΔTm [4] | Selectivity ratio [5] | Activity [7] | Kd [8] | ΔTm [9] | Activity [12] | Activity [13] | SMILES | IC50 at 48 h [1] | IC50 [3] | IC50 [6] | IC50 [10] | IC50 [11] |
| --- | --- | --- | --- | --- | --- | --- | --- | --- | --- | --- | --- | --- | --- |
| 0.55 µM | 12.6 °C | > 18.2 | Active | > 10 µM | 0.8 °C |  |  | O=C(CCCN1CCCC1)Nc1ccc(Nc2nc(-c3ccccc3NC(=O)CCCN3CCCC3)nc3ccccc23)cc1 | > 50 µM | 22.4 µM | 31.6 µM | 13.7 µM | 27.2 µM |
| 0.14 µM | 19.4 °C |  | Active |  | 0.8 °C | Active | Active | CN(C)CCNCCC(=O)Nc1ccc(Nc2nc(-c3ccccc3NC(=O)CCNCCN(C)C)nc3ccccc23)cc1 | > 50 µM | > 50 µM | > 50 µM | 28.2 µM | > 50 µM |
| 0.52 µM | 13.1 °C | > 19.2 | Active | > 10 µM | 0.4 °C |  |  | CCN(CC)CCCCC(=O)Nc1ccc(Nc2nc(-c3ccccc3NC(=O)CCCCN(CC)CC)nc3ccccc23)cc1 | > 50 µM | 12.7 µM | 12.6 µM | 5.7 µM | > 50 µM |
| 0.61 µM | 12.5 °C |  |  |  | 0.1 °C |  |  | CN1CCN(CC(=O)Nc2ccc(Nc3nc(-c4ccccc4NC(=O)CN4CCN(C)CC4)nc4ccccc34)cc2)CC1 | 38.2 µM | 28.7 µM | 17.9 µM | 12.3 µM | 21.6 µM |
| 0.4 µM | 13.2 °C |  | Active |  | 0.3 °C | Active | Active | CN1CCN(CCC(=O)Nc2ccc(Nc3nc(-c4ccccc4NC(=O)CCN4CCN(C)CC4)nc4ccccc34)cc2)CC1 | > 50 µM | 20.1 µM | 27.8 µM | 19.5 µM | > 50 µM |
| 0.49 µM | 11.4 °C | 18.7 |  | 9.18 µM | 3.7 °C |  |  | CCN(CC)CCC(=O)Nc1cc(Cl)ccc1-c1nc(NCCCN(C)C)c2ccccc2n1 |  |  |  |  |  |
| 0.57 µM | 21.8 °C | 10.3 | Active | 5.89 µM | 3.7 °C |  |  | CN(C)CCCNCCC(=O)Nc1ccc(Nc2nc(-c3ccccc3NC(=O)CCNCCCN(C)C)nc3ccccc23)cc1 | > 50 µM | > 50 µM | > 50 µM | > 50 µM | > 50 µM |
| 0.54 µM | 13.6 °C | > 18.5 | Active | > 10 µM | 0.9 °C |  |  | CCN(CC)CCCC(=O)Nc1ccc(Nc2nc(-c3ccccc3NC(=O)CCCN(CC)CC)nc3ccccc23)cc1 | > 50 µM | 32.5 µM | 27.3 µM | 21 µM | 24.5 µM |
| 0.21 µM | 18 °C |  | Active |  | 0.6 °C | Active | Active | CCN(CC)CCNCCC(=O)Nc1ccc(Nc2nc(-c3ccccc3NC(=O)CCNCCN(CC)CC)nc3ccccc23)cc1 | > 50 µM | > 50 µM | > 50 µM | > 50 µM | > 50 µM |
| 1.33 µM | 4.8 °C |  |  |  | 0.3 °C |  |  | O=C(CCN1CCOCC1)Nc1ccc(Nc2nc(-c3ccccc3NC(=O)CCN3CCOCC3)nc3ccccc23)cc1 | > 50 µM | > 50 µM | > 50 µM | > 50 µM | > 50 µM |
